Laboratory results from ChEMBL document CHEMBL1139586, “A linear discrimination analysis based virtual screening of trichomonacidal lead-like compounds: outcomes of in silico studies supported by experimental results” (2005).

Columns and labels:
Assay type in all cases: functional
[1] = test system: Trichomonas vaginalis; test: In vitro cytostatic activity against Trichomonas vaginalis at a dose of 10 ug/ml after 24 hours
In short: (§1)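 T. vaginalis JH31A cultured in modified Diamond medium plus equine serum, 37 °C, 5% CO2. Compounds added at 100, 10 and 1 µg/ml 6 h post-seeding (0 h). Neubauer-chamber counts of viable parasites at 24 and 48 h. Cytostatic activity is the percentage growth inhibition relative to untreated controls.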

[2] = test system: Trichomonas vaginalis; test: In vitro cytostatic activity against Trichomonas vaginalis at a dose of 1 ug/ml after 48 hours; in short: as §1
[3] = test system: Trichomonas vaginalis; test: In vitro cytocidal activity against Trichomonas vaginalis at a dose of 10 ug/ml after 48 hours
In short: (§2)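 T. vaginalis strain JH31A grown in modified Diamond medium with equine serum at 37 °C, 5% CO2. Test agents added 6 h after seeding (0 h). Viable protozoa counted by Neubauer chamber after 24 and 48 h incubation at 37 °C. Cytocidal activity is the percentage reduction in viable organisms relative to untreated controls, from microscopic counts.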

[4] = test system: Trichomonas vaginalis; test: In vitro cytocidal activity against Trichomonas vaginalis at a dose of 100 ug/ml after 48 hours; in short: as §2
[5] = test system: Trichomonas vaginalis; test: In vitro cytocidal activity against Trichomonas vaginalis at a dose of 100 ug/ml after 24 hours; in short: as §2
[6] = test system: Trichomonas vaginalis; test: In vitro cytostatic activity against Trichomonas vaginalis at a dose of 1 ug/ml after 24 hours; in short: as §1
[7] = test system: Trichomonas vaginalis; test: In vitro cytostatic activity against Trichomonas vaginalis at a dose of 10 ug/ml after 48 hours; in short: as §1
[8] = test system: Trichomonas vaginalis; test: In vitro cytostatic activity against Trichomonas vaginalis at a dose of 100 ug/ml after 48 hours; in short: as §1
[9] = test system: Trichomonas vaginalis; test: In vitro cytostatic activity against Trichomonas vaginalis at a dose of 100 ug/ml after 24 hours; in short: as §1
[10] = test system: Trichomonas vaginalis; test: In vitro cytocidal activity against Trichomonas vaginalis at a dose of 0.5 mg/ml after 24 hours; in short: as §2
[11] = test system: Trichomonas vaginalis; test: In vitro cytocidal activity against Trichomonas vaginalis at a dose of 0.5 mg/ml after 48 hours; in short: as §2
[12] = test system: Trichomonas vaginalis; test: In vitro cytocidal activity against Trichomonas vaginalis at a dose of 2 mg/ml after 48 hours; in short: as §2
[13] = test system: Trichomonas vaginalis; test: In vitro cytocidal activity against Trichomonas vaginalis at a dose of 1 mg/mL after 48 hours; in short: as §2
[14] = test system: Trichomonas vaginalis; test: In vitro cytocidal activity against Trichomonas vaginalis at a dose of 1 mg/mL after 24 hours; in short: as §2
[15] = test system: Trichomonas vaginalis; test: In vitro cytocidal activity against Trichomonas vaginalis at a dose of 2 mg/ml after 24 hours; in short: as §2

Compound	Cytostatic activity [1]	Cytostatic activity [2]	Cytocidal activity [3]	Cytocidal activity [4]	Cytocidal activity [5]	Cytostatic activity [6]	Cytostatic activity [7]	Cytostatic activity [8]	Cytostatic activity [9]	Cytocidal activity [10]	Cytocidal activity [11]	Cytocidal activity [12]	Cytocidal activity [13]	Cytocidal activity [14]	Cytocidal activity [15]
CN1CC(=O)N(C)c2cc([N+](=O)[O-])ccc21	71.11%	0%	92.03%	100%	100%	0%									
CN1CC(=O)Nc2cc([N+](=O)[O-])ccc21	59.05%	8.32%		100%	100%	0%	13.97%								
O=C1Nc2cc([N+](=O)[O-])ccc2N2CCCCC12 (centres undefined)	57.45%	0%		100%	98.43%	0%	75.15%								
O=C1Nc2cc([N+](=O)[O-])ccc2N2Cc3ccccc3CC12 (centres undefined)	51.82%	0%				0%	37.15%	81.25%	85.53%						
CN1C(=O)C[N+](C)(C)c2ccc([N+](=O)[O-])cc21.[Cl-]	72.85%	0.78%		100%	100%	0.17%	1.13%								
O=C1CN(CCCCCCCl)c2ccc([N+](=O)[O-])cc2N1	79.28%	0%		99.83%	99.15%	8.76%	30.56%								
O=C1Nc2cc([N+](=O)[O-])ccc2N2CCCC12 (centres undefined)	33.48%	17.32%		100%	59.99%	11.09%	54.22%								
CN1C(=O)CN(CCCCCCl)c2ccc([N+](=O)[O-])cc21	72.68%	69.96%	93.94%	100%	100%	0%									
Cc1ncc([N+](=O)[O-])n1CCO [METRONIDAZOLE]										98.19%	98.79%	100%	99.72%	99.18%	99.63%
